From ChEMBL document CHEMBL1145965, “4-Substituted 4-hydroxycyclohexa-2,5-dien-1-ones with selective activities against colon and renal cancer cell lines” (J Med Chem, 2003)
pIC50: −log10 of the molar value.

What was measured:
[1] = tested on: Panel NCI-60 (60 carcinoma cell lines); assay: In vitro mean growth lethal concentration in colon subpanel against 60-cell panel; type: functional; conditions: Homo sapiens, read-out: Mean LC50
[2] = tested on: Panel NCI-60 (60 carcinoma cell lines); assay: In vitro mean growth lethal concentration against 60-cell panel; type: functional; conditions: Homo sapiens, read-out: Mean LC50
SW-620 = assay: In vitro lethal concentration against least sensitive colon SW-620 cell line; type: functional; conditions: Homo sapiens, read-out: LC50 (the source's name)
[3] = tested on: Panel NCI-60 (60 carcinoma cell lines); assay: In vitro mean growth lethal concentration in renal subpanel against 60-cell panel; type: functional; conditions: Homo sapiens, read-out: Mean LC50
HCT-116 [4] = assay: Inhibitory activity against HCT116 colon cancer cell line; type: functional, cell-based; conditions: Homo sapiens
In short: (§1)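 Cells grown in RPMI 1640 with 2 mM L-glutamine and 10% fetal calf serum, 37 °C, 5% CO2. Seeded at 5 × 10³ per well, 24 h adherence, then drug 0.1 nM–100 μM final (n = 8; DMSO stocks, dilutions in medium) for 72 h.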

HCT-116 [5] = assay: In vitro lethal concentration against most sensitive colon HCT116 cell line; type: functional; conditions: Homo sapiens, read-out: LC50 (the source's name)
[6] = tested on: Panel NCI-60 (60 carcinoma cell lines); assay: In vitro mean growth inhibitory activity against 60-cell panel; type: functional; conditions: Homo sapiens
ACHN = assay: In vitro lethal concentration against most sensitive ACHN cell line; type: functional; conditions: Homo sapiens, read-out: LC50 (the source's name)
HT-29 = assay: Inhibitory activity against HT-29 colon cancer cell line; type: functional, cell-based; conditions: Homo sapiens; in short: as §1
MCF7 = assay: Inhibitory activity against MCF-7 mammary carcinoma cell line; type: functional, cell-based; conditions: Homo sapiens; in short: as §1
MDA-MB-468 = assay: Inhibitory activity against MDA-468 mammary carcinoma cell line; type: functional, cell-based; conditions: Homo sapiens; in short: as §1
A549 = assay: Inhibitory activity against A549 lung adenocarcinoma cell line; type: functional, cell-based; conditions: Homo sapiens; in short: as §1

Row | Structure (SMILES) | CC50 [1] [µM] | CC50 [2] [µM] | CC50 (SW-620) [µM] | CC50 [3] [µM] | pIC50 (HCT-116 [4]) | CC50 (HCT-116 [5]) [µM] | GI50 [6] [µM] | CC50 (ACHN) [µM] | pIC50 (HT-29) | pIC50 (MCF7) | pIC50 (MDA-MB-468) | pIC50 (A549)
1 | O=C1C=CC(O)(c2ccccc2)C=C1 | 10.6 | 21.9 | 51.3 | 16.7 | 5.65 | 6.31 | 2.29 | 5.5 | 5.44 | – | – | –
2 | COc1ccc2nc(C3(OC)C=CC(=NS(=O)(=O)c4ccc(C)cc4)C=C3)sc2c1 (stereo unspecified) | 13.2 | 18.6 | 77.6 | 11.2 | – | 5.01 | 1.91 | 8.32 | – | – | – | –
3 | COC1(c2nc3ccc(F)cc3s2)C=CC(=NS(=O)(=O)c2ccc(C)cc2)C=C1 (stereo unspecified) | 25.6 | 30.2 | > 100 | 19.1 | – | 5.25 | 1.74 | > 100 | – | – | – | –
4 | O=C1/C(=C\c2ccccc2)CC(O)(c2nc3ccccc3s2)C/C1=C/c1ccccc1 (stereo unspecified) | 17.4 | 47.9 | > 100 | 37.2 | – | 5.37 | 2.69 | 30.9 | – | – | – | –
5 | O=C1C=CC(O)(c2cnc3ccccc3c2)C=C1 | 15.8 | 15.8 | > 100 | 9.66 | 6.14 | 4.26 | 1.07 | 15.1 | 6.01 | 6.11 | 5.77 | –
6 | O=C1C=CC(O)(c2cc3ccccc3s2)c2ccccc21 (stereo unspecified) | > 100 | 70.8 | > 100 | > 100 | – | > 100 | 2.29 | > 100 | – | – | – | –
7 | O=C1C=CC(O)(c2nc3ccccc3s2)C(Cl)=C1 (stereo unspecified) | 2.31 | 6.31 | > 100 | 1.8 | – | 0.68 | 0.46 | 0.58 | – | – | – | –
8 | COC1(c2nc3ccc(C)cc3s2)C=CC(=NS(=O)(=O)c2ccc(C)cc2)C=C1 (stereo unspecified) | 9.92 | 19.5 | 95.5 | 10.6 | – | 1.78 | 1.2 | 6.92 | – | – | – | –
9 | O=C1C=CC(O)(c2nc3ccccc3o2)C=C1 | 1.13 | 7.08 | > 100 | 1.64 | 6.74 | 0.87 | 0.46 | 4.9 | 6.54 | 6.41 | 6.46 | 5.63
10 | O=C1C=CC(O)(c2cc3ccccc3o2)C=C1 | 3.66 | 7.24 | > 100 | 2.4 | 6.80 | 0.6 | 0.52 | 1 | 6.38 | – | – | 5.64
11 | O=C1C=CC(O)(c2nccs2)C=C1 | 14.5 | 14.5 | 26.3 | 9.17 | 6.21 | 4.9 | 1.35 | 7.94 | 6.14 | – | – | –
12 | O=C1C=CC(O)(c2cc3ccccc3s2)C=C1 | 1.69 | 5.75 | > 100 | 1.4 | 6.77 | 0.6 | 0.25 | 0.33 | 6.26 | – | – | 5.61
13 | O=C1C=CC(O)(c2cc3ccccc3o2)c2ccccc21 (stereo unspecified) | 7.76 | 7.76 | 3.55 | 6.48 | – | 4.9 | 0.74 | 5.75 | – | – | – | –
14 | O=C1CCC(O)(c2nc3ccccc3s2)CC1 | > 100 | > 100 | > 100 | > 100 | – | > 100 | > 100 | > 100 | – | – | – | –
15 | O=C1C=CC(O)(c2cccc3ccccc23)C=C1 | 12.2 | 25.7 | > 100 | 17 | 6.38 | 5.37 | 1.82 | 13.2 | 5.87 | 6.11 | 5.75 | –
16 | O=C1C=CC(O)(c2cccs2)C=C1 | 32.5 | 30.9 | > 100 | 14.4 | 6.18 | 5.89 | 1.78 | 35.5 | 5.90 | 6.24 | 6.14 | –
17 | O=C1C=CC(O)(c2ccccn2)C=C1 | 6.9 | 20.4 | > 100 | 11.3 | 6.26 | 5.24 | 1.91 | 8.91 | 6.34 | 6.14 | 5.82 | –
18 | COC1(c2nc3ccccc3s2)C=CC(=NS(=O)(=O)c2ccc(C)cc2)C=C1 (stereo unspecified) | > 100 | 83.2 | > 100 | > 100 | – | 44.7 | 15.5 | > 100 | – | – | – | –
19 | COC1(c2nc3c(F)cccc3s2)C=CC(=NS(=O)(=O)c2ccc(C)cc2)C=C1 (stereo unspecified) | 26.9 | 27.5 | 67.6 | 14.4 | – | 57.5 | 2.57 | 7.59 | – | – | – | –
20 | O=C1C=CC(O)(c2ccc3ccccc3c2)C=C1 | 6.58 | 11.7 | > 100 | 4.68 | 6.09 | 4.47 | 0.81 | 7.76 | 5.60 | 5.89 | 5.85 | –
21 | CC1=CC(O)(c2nc3ccccc3s2)C=C(C)C1=O | > 100 | > 100 | > 100 | > 100 | – | > 100 | 38.2 | > 100 | – | – | – | –
22 | Oc1ccc(-c2nc3ccccc3s2)cc1 | > 100 | > 100 | > 100 | > 100 | – | > 100 | 33.9 | > 100 | – | 4.16 | 6.40 | –
